Screening data (PubChem)
An excerpt weighted towards active compounds, which were near 6.8% of everything screened.
HSF-1 act = increases HSF-1 driven luciferase reporter signal; activation, % at 9 µM; 300,000 compounds, 1.7% hits; NIH3T3-HGL HSF-1 luciferase reporter, MG132, 8 h; 100% = twice DMSO control signal;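 active means mean replicate activation of at least 50% with a set share of replicates each reaching 50%; inconclusive means only one of those two conditions met; inactive means mean below 50% and too few replicates reaching it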;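 further: 0% = median of the neutral control wells and 100% = twice that signal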
ALR inh = blocks human ALR sulfhydryl oxidase activity. purified ALR, DTT oxidation, H2O2 HRP-luminol luminescence. inhibition, % (concentration not given with the values). 290,000 compounds, 3.8% hits. AID 485317;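 active means mean replicate inhibition above about 79%, with every replicate also reaching it, limit read from the data; inconclusive means only one of the two criteria met; inactive means mean below limit and not every replicate reaching it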
Target sequence (P55789 whole entry, looked up): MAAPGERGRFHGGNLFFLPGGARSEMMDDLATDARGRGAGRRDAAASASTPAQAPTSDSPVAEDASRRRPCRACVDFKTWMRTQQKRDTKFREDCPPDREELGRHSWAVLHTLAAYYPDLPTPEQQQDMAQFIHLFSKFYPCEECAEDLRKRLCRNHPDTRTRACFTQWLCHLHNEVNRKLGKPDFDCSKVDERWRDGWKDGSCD
AI-2 QS modul = modulates the Vibrio harveyi AI-2 quorum sensing system. 300,000 compounds, 0.4% hits. activity change, % at 7.5 µM. Vibrio harveyi JMH597 AI-2 luminescence/OD600 ratio, 9 h; stronger effect = lower value; strain lacks LuxN and CqsS sensors; 0 = neutral-control median; in the data active means activity change below about -75%, passing the limit was not always enough; inconclusive means no clear call, values can overlap the other calls;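 further: luminescence divided by OD600 gain over 9 h not by final OD600 alone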
core dimer inh = HCV core protein dimerization inhibition. TR-FRET GST/Flag-core106 dimerization, 1536-well. inhibition, % at 5 µM. 300,000 compounds, 0.33% hits. AID 1899;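 active means inhibition above the mean of all tested compounds plus 3 SD, set per screening campaign, cut at about 45% in these data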
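assay system = GST-tagged and Flag-tagged HCV core protein residues 1-106 | controls = unlabelled core106 and no-GST-core106 wells | incubation = compound-protein-antibody incubation 4 h at 22.5 °C | probe or stimulus = Eu donor and XL665 acceptor anti-tag antibodies | read-out = % inhibition based on acceptor/donor emission ratio | signal = TR-FRET 671 and 617 nm emission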
HSF1 inh = HSF1 inhibition. AID 2098. 300,000 compounds, 0.77% hits. NIH3T3-HGL HSE-luciferase, MG132-induced, luminescence 8 h; stronger effect = lower value. activity change, negative = inhibition, % at 7.5 µM (by protocol);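 active means more than half of replicate wells show activity change below -50%, luminescence cut by over half; inconclusive means some wells, but at most half, below -50%; inactive means no replicate well below -50%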;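 further: luciferase reports HSF-1 transcriptional activity via heat shock element; 0% = median of DMSO wells and -100% = zero luminescence signal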
PHOSPHO1 inh = blocks human PHOSPHO1 phosphatase activity; Q8TCT1; recombinant PHOSPHO1, absorbance phosphatase assay; inhibition, % at 13.3 µM; 290,000 compounds, 1.1% hits; AID 1565; in the data active means inhibition above about 60%
Target sequence (Q8TCT1 whole entry, looked up): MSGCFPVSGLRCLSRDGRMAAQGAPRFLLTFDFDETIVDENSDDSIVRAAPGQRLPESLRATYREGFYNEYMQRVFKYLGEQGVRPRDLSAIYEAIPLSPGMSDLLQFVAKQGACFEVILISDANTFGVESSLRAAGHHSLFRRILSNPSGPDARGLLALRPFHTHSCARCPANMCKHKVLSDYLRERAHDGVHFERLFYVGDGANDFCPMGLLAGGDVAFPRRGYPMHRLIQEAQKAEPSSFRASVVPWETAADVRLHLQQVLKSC
Active calls of the source: *.

O=c1c2cc(N3CCOCC3)ccc2[nH]c(=S)n1Cc1ccc(Cl)cc1 was read as HSF-1 act 55.6*, ALR inh -4.5, AI-2 QS modul 7.9, core dimer inh 2.2, HSF1 inh 16.7 and PHOSPHO1 inh 81.7*.
C=C(C)Cn1c(N)cc(=O)nc1SCC(=O)Nc1cccc(C(F)(F)F)c1 was read as HSF-1 act 4.1, ALR inh 97.2*, AI-2 QS modul 11.8, core dimer inh -9.2, HSF1 inh 8.8 and PHOSPHO1 inh -9.1.
COc1cc(NC(=O)c2cc(OC)c(OC)c(OC)c2)ccc1NC(=O)c1cccs1 was read as HSF-1 act -8.2, ALR inh 1.5, AI-2 QS modul 8.3, core dimer inh 7.5, HSF1 inh -2.0 and PHOSPHO1 inh 32.8.
COC(=O)c1cc2occc2n1Cc1ccc(Cl)cc1 was read as HSF-1 act 4.2, ALR inh 2.1, AI-2 QS modul 5.2, core dimer inh -1.8, HSF1 inh 1.8 and PHOSPHO1 inh 64.2*.
Cc1ccc(C2NC(=O)c3ccccc3N2)s1 (stereo not given) was read as HSF-1 act 66.9*, ALR inh 3.0, AI-2 QS modul 10.7, core dimer inh 4.3, HSF1 inh 46.2 and PHOSPHO1 inh 1.0.
For COc1cc(-c2nnc(SCc3cc(=O)oc4cc(C)ccc34)o2)cc(OC)c1OC the results were HSF-1 act 27.8, ALR inh 57.9, AI-2 QS modul 19.6, core dimer inh 14.0, HSF1 inh 20.0 and PHOSPHO1 inh 73.5*.
For O=C(CC1Sc2ncnn2C1=O)Nc1ccc(Br)cc1 (stereo not given) the results were HSF-1 act -8.6, ALR inh 53.8, AI-2 QS modul 78.2, core dimer inh 19.9, HSF1 inh -3.3 and PHOSPHO1 inh 42.3.
For CS(=O)(=O)N1CCc2cc(C(=O)Nc3ccc(Cl)cc3)ccc21 the results were HSF-1 act 41.2, ALR inh -6.1, core dimer inh -11.1, HSF1 inh 12.8 and PHOSPHO1 inh 9.7.
Screening O=C(CSC(=S)N1CCCC1)N1CCN(S(=O)(=O)c2ccccc2F)CC1 returned HSF-1 act -18.4, ALR inh -19.3, AI-2 QS modul 18.9, core dimer inh -2.1 and HSF1 inh 2.0.
Screening O=S1(=O)N=C(Nc2ccc(O)cc2)c2ccccc21 returned HSF-1 act -8.5, ALR inh 98.5*, AI-2 QS modul 23.5, core dimer inh -2.2, HSF1 inh -4.5 and PHOSPHO1 inh -42.1.
Screening Cc1sc2nc(CSc3nc4ccccc4s3)[nH]c(=O)c2c1C returned HSF-1 act 26.6, ALR inh 98.8*, AI-2 QS modul 19.7, core dimer inh 17.7, HSF1 inh 10.5 and PHOSPHO1 inh -74.0.
For Cc1cc(C)nc(NS(=O)(=O)c2ccc(NC(=O)c3cc(-c4ccccc4)nc4ccccc34)cc2)n1 the results were HSF-1 act 7.3, ALR inh -0.2, AI-2 QS modul 54.9, core dimer inh 23.1, HSF1 inh -2.9 and PHOSPHO1 inh -12.3.
`CCCCNC(=O)CSc1nc(O)cc(=O)n1C1CCCC1` gave HSF-1 act -0.3, AI-2 QS modul 24.4, core dimer inh 4.3, HSF1 inh 7.0 and PHOSPHO1 inh 19.5.
COc1cc(/C=N/NC(=O)CNC(=O)c2ccncc2)ccc1O was read as HSF-1 act 6.9, ALR inh 98.5*, AI-2 QS modul 30.1, core dimer inh 0.2, HSF1 inh -9.0 and PHOSPHO1 inh 32.7.
Screening CCOC(=O)/C(=C\C=C1/Sc2cc(OCC)c(OCC)cc2N1CC)C(C)=O returned HSF-1 act 4.3, ALR inh 92.8*, AI-2 QS modul 25.2, core dimer inh -22.0, HSF1 inh -8.9 and PHOSPHO1 inh -0.5.
Cn1cc(/C=N/NC(=O)c2ccccc2O)c2ccccc21 was read as HSF-1 act 4.2, ALR inh 71.5, AI-2 QS modul 3.0, core dimer inh 6.8, HSF1 inh -9.6 and PHOSPHO1 inh 27.3.
C=CCNC(=S)N/N=C(\C)c1cccnc1 was read as HSF-1 act 8.6, ALR inh 82.8*, core dimer inh -4.0, HSF1 inh 7.3 and PHOSPHO1 inh -27.4.
Screening O=S(=O)(Nc1ccc(Nc2ccccc2)cc1)c1ccc(F)cc1 returned HSF-1 act 9.1, ALR inh 98.0*, AI-2 QS modul -94.8*, core dimer inh -5.6 and HSF1 inh -5.3.
